In ChEMBL document CHEMBL1142716, “2-Hydroxy-4,6-diamino-[1,3,5]triazines: a novel class of VEGF-R2 (KDR) tyrosine kinase inhibitors” (J Med Chem, 2005):
pIC50: −log10 of the molar value.

Assays:
[1] = molecular target: T1, Vascular endothelial growth factor receptor 2 (Homo sapiens, UniProt P35968); experiment: Inhibition of KDR-induced MAP kinase autophosphorylation assay in HUVEC cells; format: functional, cell-based
Summary of the method: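 Low-passage HUVECs (passage 3-12) were grown to confluence, serum-starved, treated with compound or DMSO, then stimulated with VEGF. Cells were lysed, run on SDS-PAGE and immunoblotted quantitatively with a phospho-p42/44 MAP kinase (pERK1/2) antibody. Inhibition is expressed as a percent of VEGF-stimulated phosphorylation in DMSO controls. IC50 values are the mean of three independent experiments.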

[2] = molecular target: T1, Vascular endothelial growth factor receptor 2; experiment: In vitro inhibition of Vascular endothelial growth factor receptor 2 at 10 uM ATP
[3] = Inhibition of fibroblast growth factor receptor 1
[4] = molecular target: Fibroblast growth factor receptor 1 (Mus musculus, UniProt P16092); experiment: Inhibition of mouse Fibroblast growth factor receptor 1 expressed in NIH 3T3 fibroblasts
Summary of the method: (§1)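 Cell-based counterscreen for growth-factor-induced p42/44 MAP kinase phosphorylation through EGFR, insulin receptor or FGFR-1. Cells were grown, treated and fixed in 96-well plates, and phosphorylation was read by phospho-specific ELISA.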

[5] = molecular target: T2, Epidermal growth factor receptor (Homo sapiens, UniProt P00533); experiment: Inhibition of human Epidermal growth factor receptor expressed in A431
Summary of the method: (§2)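 Cell-based counterscreen. Cells were grown, treated with compound and fixed in wells. EGF-R-induced phosphorylation of MAP kinase was then read directly by a phosphorylation-specific ELISA.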

Angiopoietin-1 receptor = Angiopoietin-1 receptor (Homo sapiens, UniProt Q02763); experiment: Inhibition of tyrosine protein kinase receptor TIE-2
Insulin receptor [6] = molecular target: T3, Insulin receptor (Homo sapiens, UniProt P06213); experiment: Inhibition of human Insulin receptor expressed in CHO cells; format: cell-based; summary of the method: as §1
[7] = Inhibition of c-Src tyrosine kinase
[8] = molecular target: Platelet-derived growth factor receptor (Homo sapiens, UniProt P09619+P16234); experiment: Inhibition of PDGF-R2 tyrosine kinase; format: protein-complex assay
Insulin receptor [9] = molecular target: T3, Insulin receptor; experiment: Inhibition of beta IRK tyrosine kinase
[10] = molecular target: Macrophage colony-stimulating factor 1 receptor (Homo sapiens, UniProt P07333); experiment: Inhibition of c-fms tyrosine kinase
HUVEC = experiment: Inhibitory concentration against HUVEC cells; format: functional, cell-based; conditions: Homo sapiens
[11] = molecular target: T2, Epidermal growth factor receptor; experiment: Inhibition of human epidermal growth factor receptor; summary of the method: as §2
Rattus norvegicus [12] = species: Rattus norvegicus; experiment: Total tube length (arbitrary units) of aortic rings was measured by aortic ring assay in rat at 30 uM concentration of the compound; format: functional, Aorta
Summary of the method: (§3)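 Rings cut from rat aorta were embedded in collagen gels containing 5 ng/mL VEGF and cultured for 7 days with test compound. The total length of capillary-like sprouts growing out from each ring was measured in arbitrary units and reported with SEM.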

Rattus norvegicus [13] = species: Rattus norvegicus; experiment: Total tube length (arbitrary units) of aortic rings was measured by aortic ring assay in rat at 0.3 uM concentration of the compound; format: functional, Aorta; summary of the method: as §3
Rattus norvegicus [14] = species: Rattus norvegicus; experiment: Total tube length (arbitrary units) of aortic rings was measured by aortic ring assay in rat at 3 uM concentration of the compound; format: functional, Aorta; summary of the method: as §3
[15] = Inhibition of Fibroblast growth factor receptor 1

Chain of Macrophage colony-stimulating factor 1 receptor (P07333 whole entry): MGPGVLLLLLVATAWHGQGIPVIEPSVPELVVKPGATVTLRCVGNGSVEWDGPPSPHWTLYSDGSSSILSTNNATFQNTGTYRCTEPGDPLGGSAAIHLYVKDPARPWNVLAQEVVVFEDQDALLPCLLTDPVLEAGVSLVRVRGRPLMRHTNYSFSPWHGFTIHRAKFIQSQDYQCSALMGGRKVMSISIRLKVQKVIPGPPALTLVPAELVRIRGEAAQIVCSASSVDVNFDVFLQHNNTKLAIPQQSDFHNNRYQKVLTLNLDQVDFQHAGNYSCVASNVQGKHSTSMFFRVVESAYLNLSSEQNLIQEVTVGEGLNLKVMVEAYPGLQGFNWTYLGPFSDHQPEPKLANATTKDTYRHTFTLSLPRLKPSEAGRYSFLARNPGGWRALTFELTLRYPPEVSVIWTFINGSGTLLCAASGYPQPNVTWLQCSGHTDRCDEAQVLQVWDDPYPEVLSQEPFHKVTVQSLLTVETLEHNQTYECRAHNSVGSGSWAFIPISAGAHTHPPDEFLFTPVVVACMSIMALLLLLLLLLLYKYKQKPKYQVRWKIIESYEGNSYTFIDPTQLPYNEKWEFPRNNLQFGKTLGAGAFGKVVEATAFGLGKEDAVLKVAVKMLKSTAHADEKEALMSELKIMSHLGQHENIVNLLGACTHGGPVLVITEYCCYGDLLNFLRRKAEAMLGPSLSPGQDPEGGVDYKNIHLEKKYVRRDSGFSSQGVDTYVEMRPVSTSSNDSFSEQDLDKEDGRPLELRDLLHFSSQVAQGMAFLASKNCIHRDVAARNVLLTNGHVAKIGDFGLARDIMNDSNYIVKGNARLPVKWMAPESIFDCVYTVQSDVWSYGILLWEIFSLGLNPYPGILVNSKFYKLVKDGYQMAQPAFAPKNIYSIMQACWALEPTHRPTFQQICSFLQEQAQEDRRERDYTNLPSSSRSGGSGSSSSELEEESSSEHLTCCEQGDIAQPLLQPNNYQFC
T2 sequence (P00533 whole entry): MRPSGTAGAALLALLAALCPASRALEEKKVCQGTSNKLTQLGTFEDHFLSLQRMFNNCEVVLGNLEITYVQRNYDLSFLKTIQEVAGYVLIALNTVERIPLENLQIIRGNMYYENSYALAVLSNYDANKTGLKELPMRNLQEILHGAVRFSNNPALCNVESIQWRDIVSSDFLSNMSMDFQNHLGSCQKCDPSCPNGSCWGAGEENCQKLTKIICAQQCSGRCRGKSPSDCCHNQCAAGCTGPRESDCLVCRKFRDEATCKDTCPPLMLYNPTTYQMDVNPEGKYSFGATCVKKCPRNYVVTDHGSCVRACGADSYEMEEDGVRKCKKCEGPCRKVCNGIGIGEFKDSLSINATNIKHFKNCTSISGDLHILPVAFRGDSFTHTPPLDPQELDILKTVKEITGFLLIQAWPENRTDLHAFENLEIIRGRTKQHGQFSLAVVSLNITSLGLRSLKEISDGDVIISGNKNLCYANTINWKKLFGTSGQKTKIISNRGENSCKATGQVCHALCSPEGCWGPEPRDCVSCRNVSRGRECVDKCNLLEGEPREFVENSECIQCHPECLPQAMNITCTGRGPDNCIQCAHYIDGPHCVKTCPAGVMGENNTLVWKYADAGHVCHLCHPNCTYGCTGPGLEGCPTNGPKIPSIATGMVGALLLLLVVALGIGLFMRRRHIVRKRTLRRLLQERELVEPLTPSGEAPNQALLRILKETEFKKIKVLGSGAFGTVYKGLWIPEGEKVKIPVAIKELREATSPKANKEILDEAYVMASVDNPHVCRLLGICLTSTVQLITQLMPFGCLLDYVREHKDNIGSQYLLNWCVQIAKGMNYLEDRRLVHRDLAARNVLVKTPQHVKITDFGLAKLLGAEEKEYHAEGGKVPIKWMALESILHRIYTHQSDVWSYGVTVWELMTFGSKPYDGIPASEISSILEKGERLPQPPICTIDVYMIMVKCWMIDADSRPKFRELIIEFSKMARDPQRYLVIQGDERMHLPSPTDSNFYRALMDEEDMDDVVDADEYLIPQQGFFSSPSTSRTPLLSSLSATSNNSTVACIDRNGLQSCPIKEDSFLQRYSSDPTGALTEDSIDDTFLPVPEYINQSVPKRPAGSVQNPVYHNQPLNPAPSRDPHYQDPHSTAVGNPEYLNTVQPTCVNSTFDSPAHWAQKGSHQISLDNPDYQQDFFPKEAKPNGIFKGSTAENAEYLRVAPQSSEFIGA
T1 sequence (P35968 whole entry): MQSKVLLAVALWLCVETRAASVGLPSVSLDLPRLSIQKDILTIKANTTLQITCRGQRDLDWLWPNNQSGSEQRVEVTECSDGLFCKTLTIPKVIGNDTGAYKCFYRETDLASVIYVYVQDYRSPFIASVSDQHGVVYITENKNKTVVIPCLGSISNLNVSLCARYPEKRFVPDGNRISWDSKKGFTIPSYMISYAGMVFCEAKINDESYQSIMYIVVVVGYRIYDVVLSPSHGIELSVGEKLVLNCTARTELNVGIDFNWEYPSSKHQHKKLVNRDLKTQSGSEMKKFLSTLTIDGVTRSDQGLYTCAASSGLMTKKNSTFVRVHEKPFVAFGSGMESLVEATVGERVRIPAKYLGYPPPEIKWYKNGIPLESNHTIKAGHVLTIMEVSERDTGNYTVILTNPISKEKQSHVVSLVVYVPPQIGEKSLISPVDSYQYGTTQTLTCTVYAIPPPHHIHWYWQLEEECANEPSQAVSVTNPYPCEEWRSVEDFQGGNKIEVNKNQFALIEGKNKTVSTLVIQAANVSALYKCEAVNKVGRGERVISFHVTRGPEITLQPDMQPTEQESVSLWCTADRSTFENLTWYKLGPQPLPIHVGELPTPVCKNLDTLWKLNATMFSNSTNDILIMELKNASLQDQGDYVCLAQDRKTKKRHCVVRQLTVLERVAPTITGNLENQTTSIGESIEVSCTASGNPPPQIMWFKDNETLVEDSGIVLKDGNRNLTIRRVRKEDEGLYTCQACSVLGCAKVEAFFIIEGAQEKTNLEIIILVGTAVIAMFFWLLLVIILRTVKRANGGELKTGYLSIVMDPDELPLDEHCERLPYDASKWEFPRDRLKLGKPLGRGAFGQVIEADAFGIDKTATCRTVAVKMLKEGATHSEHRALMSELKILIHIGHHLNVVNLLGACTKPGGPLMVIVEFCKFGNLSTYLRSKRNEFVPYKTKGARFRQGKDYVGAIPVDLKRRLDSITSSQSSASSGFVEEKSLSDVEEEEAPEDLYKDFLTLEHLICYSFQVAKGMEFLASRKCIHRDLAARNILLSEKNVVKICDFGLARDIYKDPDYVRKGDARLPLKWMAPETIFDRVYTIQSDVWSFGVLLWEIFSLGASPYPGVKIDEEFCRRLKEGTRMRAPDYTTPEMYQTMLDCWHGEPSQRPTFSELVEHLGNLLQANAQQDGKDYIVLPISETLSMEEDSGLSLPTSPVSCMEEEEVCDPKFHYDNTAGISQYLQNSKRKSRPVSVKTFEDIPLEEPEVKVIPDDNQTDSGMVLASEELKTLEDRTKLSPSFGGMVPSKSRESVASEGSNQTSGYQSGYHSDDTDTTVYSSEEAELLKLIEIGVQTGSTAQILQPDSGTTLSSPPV
Chain of Angiopoietin-1 receptor (Q02763 whole entry): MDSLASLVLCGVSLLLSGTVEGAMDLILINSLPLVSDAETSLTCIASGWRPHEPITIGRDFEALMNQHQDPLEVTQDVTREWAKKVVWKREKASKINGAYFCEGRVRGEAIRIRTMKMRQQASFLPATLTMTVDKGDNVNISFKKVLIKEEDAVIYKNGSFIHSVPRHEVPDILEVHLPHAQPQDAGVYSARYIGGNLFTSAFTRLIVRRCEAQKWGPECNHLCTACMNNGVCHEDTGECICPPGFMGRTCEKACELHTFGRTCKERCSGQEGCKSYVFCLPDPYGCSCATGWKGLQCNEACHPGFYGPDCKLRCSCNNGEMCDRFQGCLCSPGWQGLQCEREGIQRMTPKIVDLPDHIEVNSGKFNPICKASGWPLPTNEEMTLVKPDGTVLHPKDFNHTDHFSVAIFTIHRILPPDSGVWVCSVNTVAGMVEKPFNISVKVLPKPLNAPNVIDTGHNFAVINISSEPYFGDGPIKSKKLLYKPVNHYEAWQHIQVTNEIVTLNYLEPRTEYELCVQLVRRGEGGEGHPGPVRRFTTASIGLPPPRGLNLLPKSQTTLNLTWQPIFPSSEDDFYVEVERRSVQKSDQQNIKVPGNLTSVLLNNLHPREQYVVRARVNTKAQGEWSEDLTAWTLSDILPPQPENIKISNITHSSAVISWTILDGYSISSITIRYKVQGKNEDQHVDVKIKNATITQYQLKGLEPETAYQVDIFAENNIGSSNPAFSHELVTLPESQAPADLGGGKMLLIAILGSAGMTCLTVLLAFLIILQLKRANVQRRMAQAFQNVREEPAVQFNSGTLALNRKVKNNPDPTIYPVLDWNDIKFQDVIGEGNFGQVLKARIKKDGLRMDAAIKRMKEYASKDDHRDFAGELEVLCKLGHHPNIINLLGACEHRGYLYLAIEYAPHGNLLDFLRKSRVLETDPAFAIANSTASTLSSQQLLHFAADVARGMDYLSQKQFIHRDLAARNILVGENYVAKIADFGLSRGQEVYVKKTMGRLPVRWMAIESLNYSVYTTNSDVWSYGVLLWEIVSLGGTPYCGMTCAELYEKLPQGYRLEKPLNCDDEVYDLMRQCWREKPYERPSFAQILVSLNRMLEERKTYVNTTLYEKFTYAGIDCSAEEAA

## COc1nc(Nc2ccc3ncsc3c2)nc(NC(C)(C)c2ccccc2)n1
[1]
  pIC50: < 4.52
[2]
  pIC50: 5.21

## CC(C)(Nc1nc(Cl)nc(Nc2ccc3ncsc3c2)n1)c1ccccc1
[1]
  pIC50: 5.97
[2]
  pIC50: 5.26

## CC(C)(Nc1nc(O)nc(Nc2ccc3[nH]cnc3c2)n1)c1ccccc1
[1]
  pIC50: < 4.70
[2]
  pIC50: 6.62

## CC(C)(Nc1nc(O)nc(Nc2ccc3ncsc3c2)n1)c1ccccc1
[3]
  pIC50: < 4.90
[4]
  pIC50: < 5.00
[5]
  pIC50: < 5.00
Angiopoietin-1 receptor
  pIC50: 6.00
Insulin receptor [6]
  pIC50: < 5.00
[7]
  pIC50: 5.37
[1]
  pIC50: 6.40
[2]
  pIC50: 7.46
[8]
  pIC50: 5.10
Insulin receptor [9]
  pIC50: 6.26
[10]
  pIC50: < 4.90

## CC(C)N(Cc1ccccc1)c1nc(O)nc(Nc2ccc3ncsc3c2)n1
[3]
  pIC50: < 4.90
[4]
  pIC50: < 5.00
HUVEC
  pIC50: 6.55
Angiopoietin-1 receptor
  pIC50: 6.74
Insulin receptor [6]
  pIC50: < 5.00
[11]
  pIC50: < 5.00
[7]
  pIC50: < 4.90
Rattus norvegicus [12]
  Activity: 36.3
[1]
  pIC50: 6.55
[2]
  pIC50: 7.74
[8]
  pIC50: < 4.90
Rattus norvegicus [13]
  Activity: 1503
Insulin receptor [9]
  pIC50: 4.96
Rattus norvegicus [14]
  Activity: 348
[10]
  pIC50: < 4.90

## CCN(Cc1ccccc1)c1nc(O)nc(Nc2ccc3ncsc3c2)n1
[4]
  pIC50: < 5.00
[5]
  pIC50: < 5.00
Angiopoietin-1 receptor
  pIC50: 6.40
Insulin receptor [6]
  pIC50: < 5.00
[7]
  pIC50: 5.51
[1]
  pIC50: 6.22
[2]
  pIC50: 7.31
[8]
  pIC50: 5.60
Insulin receptor [9]
  pIC50: 5.40
[10]
  pIC50: 5.37
[15]
  pIC50: < 4.90

## CC(C)(Nc1nc(NO)nc(Nc2ccc3ncsc3c2)n1)c1ccccc1
[3]
  pIC50: 5.74
[4]
  pIC50: < 5.00
[5]
  pIC50: < 5.00
Angiopoietin-1 receptor
  pIC50: 6.15
Insulin receptor [6]
  pIC50: < 5.00
[7]
  pIC50: 5.74
[1]
  pIC50: 6.08
[2]
  pIC50: 7.40
[8]
  pIC50: 5.41
Insulin receptor [9]
  pIC50: 6.38
[10]
  pIC50: 4.85

## CN(Cc1ccccc1)c1nc(O)nc(Nc2ccc3ncsc3c2)n1
[1]
  pIC50: 5.62
[2]
  pIC50: 6.49

## Oc1nc(NCc2ccccc2)nc(Nc2ccc3ncsc3c2)n1
[1]
  pIC50: < 4.52
[2]
  pIC50: 5.70
